Kir21 block: blocks the mouse Kir2.1 inward-rectifier potassium channel; HEK293-Kir2.1, FluxOR thallium flux fluorescence; active compounds read low; AID 1672; P35561; actives 0.85% (n = 310,000); B-score at 10 µM;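 active means fluorescence ratio B-score at or below minus 3 SD of library scores, with starting-brightness B-score within 2 SD, cut at about -4.2 in these data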;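 further: channel flux triggered by added potassium and thallium sulfate stimulus; B-score of peak minus minimum fluorescence over baseline after thallium stimulus; more negative B-score means stronger Kir2.1 block with less thallium influx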
KCNQ1 inh: human KCNQ1 channel inhibition; P51787; CHO-K1 KCNQ1, FluxOR thallium flux fluorescence; active compounds read high; B-score at 10 µM; actives 1.3% (n = 310,000); AID 2642;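 active means compounds whose thallium flux B-score, printed positive for inhibition, exceeds three library SD while starting fluorescence stays within three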;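 further: channel opened by potassium depolarization with thallium stimulus after 20 min compound exposure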
KCNQ1 pot: potentiates or activates the human KCNQ1 potassium channel. P51787. CHO-K1 KCNQ1, thallium flux FluxOR fluorescence; active compounds read high. B-score at 10 µM. actives 0.35% (n = 310,000). AID 2648;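 active means fluorescence ratio B-score, a plate-corrected score, at least three library SD, with initial intensity B-score within 5 SD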
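Assay system: CHO-K1 cells stably expressing KCNQ1. Medium: assay buffer for compound exposure, DMSO matched across wells. Timing: 37 °C overnight plating, 90-min dark dye load, 20-min compound pretreatment. Signal: kinetic FluxOR fluorescence, 10 s baseline plus 110 s post-stimulus.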
hERG protect: shields human hERG channel from block by proarrhythmic agents; Q12809; CHO-hERG, FluxOR thallium flux, dofetilide IC70 present; activation (rescue from dofetilide block), less the hit threshold, % at 10 µM; actives 0.51% (n = 310,000); AID 1511;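 active means activation above the mean of controls blocked by dofetilide plus 5 SD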;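 further: thallium influx through hERG after potassium depolarization seen as dye fluorescence rise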
KCNK9 inh: human KCNK9 channel inhibition; Q9NPC2; B-score at 10 µM; actives 1.2% (n = 310,000); AID 488922; HEK293 KCNK9, FluxOR thallium flux fluorescence; active compounds read low;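 active means ratio B-score over 3 SD below the library mean, with starting fluorescence within 5 SD of its mean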;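 further: negative B-score means less thallium flux so channel inhibition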
Target sequence (Q9NPC2 whole entry, looked up): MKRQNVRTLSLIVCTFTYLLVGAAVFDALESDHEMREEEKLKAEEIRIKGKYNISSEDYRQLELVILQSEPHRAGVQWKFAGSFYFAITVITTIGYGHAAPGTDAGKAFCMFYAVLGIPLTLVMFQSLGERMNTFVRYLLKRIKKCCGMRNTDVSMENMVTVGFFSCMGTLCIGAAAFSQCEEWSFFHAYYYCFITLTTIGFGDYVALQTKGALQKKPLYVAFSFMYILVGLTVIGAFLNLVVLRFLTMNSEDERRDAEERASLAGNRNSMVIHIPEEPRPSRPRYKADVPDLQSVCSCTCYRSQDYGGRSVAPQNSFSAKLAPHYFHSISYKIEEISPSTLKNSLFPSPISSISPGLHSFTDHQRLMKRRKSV
KCNK3 block: human KCNK3 channel inhibition, primary screen. actives 0.84% (n = 340,000). O14649. CHO-KCNK3 thallium flux, FluxOR fluorescence; active compounds read low. B-score at 10 µM;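 active means B-score under library mean minus 4 SD, starting fluorescence ratio at most library mean plus 5 SD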;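 further: more negative B-score means stronger inhibition of thallium flux through KCNK3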
An asterisk follows results filed as active; i = inactive; · = no result shown. Only some compounds are listed: those with a hit (about 3.7% of all), similar ones and a draw of the others.

SMILES	Kir21 block	KCNQ1 inh	KCNQ1 pot	hERG protect	KCNK9 inh	KCNK3 block
c1ccc(-c2nnsc2-c2ncc[nH]2)cc1	-1.2	i	i	4.7*	i	i
COc1cc(/C=N/N=C(N)N)ccc1OCc1ccc(Cl)cc1	-8.2*	13*	i	-32	i	i
CCN1CC(CN(C)Cc2cn(-c3cccc(C)c3)nc2-c2cccc(F)c2)CC1=O (centres undefined)	-0.17	i	i	-17	i	i
O=C(NC(=S)N(CCCCO)C1CCCCC1)c1sc2ccccc2c1Cl	-2.3	i	31*	18*	i	i
Cc1c(Cl)cccc1NC(=S)NNS(=O)(=O)c1ccc([N+](=O)[O-])cc1	-0.45	i	i	-14	i	i
C/C(N)=C(/C#N)C(=O)COC(=O)c1ccc(C#N)cc1	0.42	i	i	-3	i	i
C#CCN1C(=O)S/C(=C/C=C/c2ccc(N(C)C)cc2)C1=O	·	·	·	·	·	i
O=C(Nc1ccc(OCC(=O)N2CCOCC2)cc1)c1ccccc1F	-1.5	i	i	-5	i	i
CC1(C)CC2CC(C)(CN2C(=S)NC(=O)c2ccccc2Cl)C1 (centres undefined)	0.29	i	27*	39*	i	i
Cc1nnc(SCC(=O)Nc2cccc(S(=O)(=O)N(C)c3ccccc3)c2)s1	-2	6*	i	-14	i	i
COc1ccc(OC(C)C(=O)NCCC2=CCCCC2)cc1 (centres undefined)	-6.4*	i	i	-6	i	i
CNCc1ccccc1Sc1ccc(O)c(O)c1	-6.5*	i	i	-2	i	i
CCOc1c(C)cnc2c1c(=O)n(CC(=O)NCC1CCCO1)c(=O)n2C (centres undefined)	0.53	i	i	-14	i	i
COc1ccccc1C(O)(c1ccccc1)c1ccccc1OC	·	·	·	·	·	-10*
CC(C)(C)c1ccc(NC(=S)NCc2cccs2)cc1	-1.2	i	i	-6	i	i
CC(Oc1ccccc1)C(=O)N1CCCc2ccccc21 (centres undefined)	-5.5*	i	i	-9	i	i
CCN(c1nc(N)c(C(=O)N=C(N)N)nc1Cl)C(C)C	-5.7*	i	i	-8	i	i
Cc1nc2nc(C)c(CCC(=O)O)c(C)n2n1	-0.75	i	i	-1	i	i
CCOC(=O)C1=C(O)c2ccccc2C(=O)/C1=C\c1ccc(CC)cc1	-3	i	8*	2	i	i
CCOC(=O)[C@@H]1[C@H]2COc3ccccc3[C@H]2N2C(=O)N(c3ccc(C)cc3)C(=O)[C@]12C	-0.38	i	i	-7	-6.7*	i
CCOc1cc(C(=S)N2CCOCC2)ccc1OC(=O)c1ccc(C)cc1	-0.45	i	i	-9	i	i
CC(=O)Nc1cc(-c2nn3c(C)nnc3s2)ccc1C	-0.23	i	i	-9	i	i
Cc1ccc(S(=O)(=O)N(C)c2ccc(OC(=O)c3cccs3)cc2)cc1	·	·	·	·	·	-9.5*
CCN(CC)c1ccc(C=Nc2ccccc2C)c(O)c1	1	i	i	-9	i	i
COc1ccccc1CCC(=O)Nc1cccc(S(=O)(=O)N2CCCCCC2)c1	-1.4	6*	i	-13	i	i
SMILES	Kir21 block	KCNQ1 inh	KCNQ1 pot	hERG protect	KCNK9 inh	KCNK3 block
CCN(CC)S(=O)(=O)c1ccc(Cl)c(NC(=O)COC(=O)c2nc3nc(C)cc(C)n3n2)c1	·	·	·	·	·	i
Cc1noc(C)c1COC(=O)[C@H](C)NS(=O)(=O)c1ccc(Cl)c(Cl)c1	-5.2*	i	i	-10	i	i
Cc1ccc2nc(Cl)c3cc(C(=O)N(CCN(C)C)Cc4ccco4)sc3c2c1	-4.5*	i	i	-16	i	i
Cc1c(O)ccc2cc(S(=O)(=O)c3ccccc3)c(=O)oc12	-10	11*	i	-11	i	i
CN(C)C(C)(C)C#CCC(c1ccccc1)c1ccccc1	-5*	i	i	-5	i	i
N#C/C(=C\c1ccc(Cl)cc1)c1nc2ncccc2[nH]1	0.13	i	i	-15	i	i
Cc1nn(-c2ccc(Cl)cc2)c(=O)c2ccccc12	-0.66	i	i	-17	i	i
N=c1n(CCN2CCCCC2)c2ccccc2n1CC(O)c1cccc(Br)c1 (centres undefined)	-6.8*	i	i	-10	i	i
CN1CCN(C(=O)c2cc([N+](=O)[O-])ccc2Cl)CC1	0.1	i	i	0	i	i
CC(C)n1c(SCC(=O)Nc2ccc(N3CCOCC3)cc2)nnc1-c1ccco1	-0.04	i	i	-5	i	i
Cc1ccc(N=C(N)N=C(N)N)cc1	-0.49	i	i	-8	i	i
O=C(NNC(=S)NCCc1ccccc1)c1ccc(Br)s1	-0.22	8*	i	-3	i	i
CC1(C)Cc2c(c(N3CCOCC3)nc3snc(N)c23)CO1	-1.1	i	i	-20	-7*	i
COC1c2ccccc2C(=O)N1CCc1ccc(Cl)cc1 (centres undefined)	-1.8	i	i	-5	i	i
COc1ccc(CNCCC(c2ccc(F)cc2)c2ccc(OC)cc2)cc1 (centres undefined)	-8.9*	7*	i	-22	i	i
CC(=O)OC[C@H]1O[C@@H](n2ncc(=O)[nH]c2=O)[C@H](OC(C)=O)[C@@H]1OC(C)=O	1.2	i	i	-3	i	·
CC(C)Cc1ccc(/C=C/C(=O)NC2CC2)cc1	-0.33	i	i	-11	i	i
O=C(Nc1ccccc1)c1ccc(=O)n(Cc2ccc(F)c(F)c2)c1	1.2	i	i	-3	i	i
COc1ccc(-c2oc3ccccc3c(=O)c2OC(C)=O)cc1	-0.05	i	41*	4	i	i
Cn1cc([N+](=O)[O-])c(C(=O)Nc2ccc(-c3nc4ccccc4o3)cc2)n1	0.45	i	i	-11	i	i
O=C(CCC(=O)N(CC(=O)NC1CCCCC1)CC1CCCO1)Nc1nccs1 (centres undefined)	-0.02	i	i	-15	i	i
O=C(COC(=O)c1cc(-c2ccccc2Cl)nc2ccccc12)Nc1ncc(C(F)(F)F)cc1Cl	-0.97	i	i	-6	i	i
CCC(C)N1CC(=O)N2C(c3ccc(OC)cc3OC)c3[nH]c4ccccc4c3C[C@H]2C1=O (some centres undefined)	-1.1	i	i	-6	i	i
CCOc1cc(C2C(C(=O)OC)=C(C)N=C3SC(C)C(=O)N32)ccc1OC(C)=O (centres undefined)	-1.4	i	i	-3	i	i
COc1cc(NC(=O)c2cc(-c3cccnc3)nc3ccc(C)cc23)c(OC)cc1Cl	-2.2	i	i	6.5*	i	·
